Measurements taken from ChEMBL document CHEMBL4665630, “Synthesis and biological evaluation of anthraquinone derivatives as allosteric phosphoglycerate mutase 1 inhibitors for cancer treatment” (Eur J Med Chem, 2019).

Molecular target: Phosphoglycerate mutase 1 (Homo sapiens, UniProt P18669)
Experiment: Inhibition of human recombinant PGAM1 by measuring decrease in OD by enzyme based assay
Details: not given
Summary of the method: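 C-terminal His6-tagged PGAM1, Ni-NTA purified, 4.6 nM, preincubated with inhibitor in DMSO; coupled enolase/pyruvate kinase M2/LDH system in 100 mM Tris-HCl, 100 mM KCl, 5 mM MgCl2, 1 mM ADP, 0.2 mM NADH, 4 mM 3PG; NADH loss read at 340 nm. Counter-screen without PGAM1 using 4 mM 2PG. Mean ± s.d., n=3.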

Sequence of Phosphoglycerate mutase 1 (P18669 whole entry): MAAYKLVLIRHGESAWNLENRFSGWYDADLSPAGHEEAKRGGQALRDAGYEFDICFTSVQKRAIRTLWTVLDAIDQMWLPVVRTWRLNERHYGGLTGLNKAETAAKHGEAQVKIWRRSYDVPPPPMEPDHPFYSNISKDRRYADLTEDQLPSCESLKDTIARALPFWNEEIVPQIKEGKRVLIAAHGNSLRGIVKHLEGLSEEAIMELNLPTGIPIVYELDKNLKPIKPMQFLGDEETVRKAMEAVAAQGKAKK

First: CN1CCN(c2ccc(S(=O)(=O)Nc3cc4c(c(O)c3O)C(=O)c3ccccc3C4=O)cc2)CC1
Second: O=C1c2ccccc2C(=O)c2c1cc(NS(=O)(=O)c1ccc(Cl)c(C(F)(F)F)c1)c(O)c2O
The IC50 of the first is higher: over 10 µM for the first, 0.55 µM for the second.

Work on `O=C1c2ccccc2C(=O)c2c1cc(NS(=O)(=O)c1cccc3ccccc13)c(O)c2O` yielded an IC50 of 1.29 µM.

Test system: NCI-H1299
Experiment: Antiproliferative activity against human H1299 cells assessed as reduction in cell viability measured after 72 hrs by MTT assay
Format: functional, cell-based
Details: NCI-H1299, 72 h
Summary of the method: (§1)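 Cells grown in RPMI-1640 (H1299, PC9) or F-12K (A549) with 10% FBS and penicillin/streptomycin; 2000 H1299 or A549 or 1000 PC9 cells per well, attached 24 h, exposed to inhibitor 72 h; MTT 0.5 mg/mL for 4 h, absorbance at 570 nm; mean ± s.d., n=3.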

First: O=C1c2ccccc2C(=O)c2c1cc(NS(=O)(=O)c1cccc3ccccc13)c(O)c2O
Second: O=C1c2ccccc2C(=O)c2c1cc(NS(=O)(=O)c1ccc(Cl)c(C(F)(F)F)c1)c(O)c2O
The IC50 of the first is 1.7-fold lower: 7.7 µM for the first, 13 µM for the second. The first is the more potent here.

Test system: A549
Experiment: Antiproliferative activity against human A549 cells assessed as reduction in cell viability measured after 72 hrs by MTT assay
Format: functional, cell-based
Details: A549, 72 h
Summary of the method: as §1

Compared with `O=C1c2ccccc2C(=O)c2c1cc(NS(=O)(=O)c1cccc3ccccc13)c(O)c2O`, `O=C1c2ccccc2C(=O)c2c1cc(NS(=O)(=O)c1ccc(Cl)c(C(F)(F)F)c1)c(O)c2O` is 2.3-fold lower in IC50: 50.5 µM for the first, 21.6 µM for the second.

Test system: PC-9
Experiment: Antiproliferative activity against human PC-9 cells assessed as reduction in cell viability measured after 72 hrs by MTT assay
Format: functional, cell-based
Details: PC-9, 72 h
Summary of the method: as §1

`O=C1c2ccccc2C(=O)c2c1cc(NS(=O)(=O)c1cccc3ccccc13)c(O)c2O` and `O=C1c2ccccc2C(=O)c2c1cc(NS(=O)(=O)c1ccc(Cl)c(C(F)(F)F)c1)c(O)c2O` are within 1.5-fold of each other in IC50: 18.1 µM for the first, 17.5 µM for the second.
